This is a sample that favours compounds with a hit; in the whole collection about 1.8% have one here.
M5 PAM: human M5 muscarinic receptor positive allosteric modulators, primary screen, CHO-K1 cells, Fluo-8 calcium fluorescence; Muscarinic acetylcholine receptor M5 (Homo sapiens), P08912; CHO-K1 hM5, ACh EC20 PAM; 0% = ACh EC20, 100% = ACh EC100; activation, % at 3 µM; hit rate 0.3% among 360,000; AID 624038, 2012;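 active = activation above the run cutoff, the mean activation of all test compounds plus 3 SD, cut at about 18% in these data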
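system = human M5 receptor in CHO-K1 cells | reagent = EC20 acetylcholine as agonist stimulus | compound dosing = single-point, 3 µM nominal | incubation = Fluo-8 loading 80 min at 37 °C plus 30 min room temperature | detection = Fluo-8 calcium dye fluorescence, kinetic read | benchmarks = low control EC20 acetylcholine (0%), high control EC100 acetylcholine (100%)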
M5 ag: human M5 muscarinic receptor agonists, primary screen, CHO-K1 cells, Fluo-8 calcium fluorescence; Muscarinic acetylcholine receptor M5 (Homo sapiens), P08912; CHO-K1 hM5 cells; 0% DMSO wells, 100% maximal acetylcholine response; activation, % at 3 µM; hit rate 0.19% among 360,000;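 active = activation above the run's mean over test compounds plus 3 SD, cut at about 23% in these data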;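 note: signal is peak over basal fluorescence ratio across the kinetic read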
M4 ag: human M4 muscarinic receptor agonists, primary screen, CHO-K1 cells, Fluo-8 calcium fluorescence; activation, % at 3 µM; Muscarinic acetylcholine receptor M4 (Homo sapiens), P08173; CHO-K1 hM4/Gqi5; vehicle 0%, full acetylcholine response 100%; hit rate 0.14% among 360,000; AID 624127, 2012;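 active = activation above the run mean over all test wells plus 3 SD, cut at about 32% in these data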;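 note: peak over basal fluorescence ratio per well then scaled between controls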
Target sequence (P08173 whole entry, looked up): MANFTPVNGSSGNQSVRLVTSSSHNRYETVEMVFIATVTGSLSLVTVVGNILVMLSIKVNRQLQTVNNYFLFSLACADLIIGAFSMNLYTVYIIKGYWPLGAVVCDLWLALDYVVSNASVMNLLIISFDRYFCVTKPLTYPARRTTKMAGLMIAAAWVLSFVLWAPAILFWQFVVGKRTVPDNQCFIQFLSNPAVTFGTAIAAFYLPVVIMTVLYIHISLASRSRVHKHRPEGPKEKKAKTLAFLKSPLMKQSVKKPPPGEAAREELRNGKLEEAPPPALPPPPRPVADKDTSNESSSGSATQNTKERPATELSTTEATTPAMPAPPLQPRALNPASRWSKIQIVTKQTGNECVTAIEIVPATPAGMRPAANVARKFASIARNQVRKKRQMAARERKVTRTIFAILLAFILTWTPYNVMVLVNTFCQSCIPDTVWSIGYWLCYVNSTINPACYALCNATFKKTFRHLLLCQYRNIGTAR
M5 antag: human M5 muscarinic receptor antagonists, primary screen, CHO cells, Fluo-8 calcium fluorescence; inhibition, % at 3 µM; AID 624040, 2012; hit rate 0.59% among 360,000; Muscarinic acetylcholine receptor M5 (Homo sapiens), P08912; CHO-hM5 cells, ACh EC80;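 active = inhibition above a per-plate cutoff, the mean of that plate's test compounds plus 3 SD, cut at about 27% in these data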
M4 antag: human M4 muscarinic receptor antagonists, primary screen, CHO cells, Fluo-8 calcium fluorescence. CHO-hM4 cells, ACh EC80. inhibition, % at 3 µM. Muscarinic acetylcholine receptor M4 (Homo sapiens), P08173. hit rate 0.73% among 360,000;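 active = inhibition above its plate's cutoff, the mean inhibition of sample wells plus 3 SD, cut at about 27% in these data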
CHRM4 PAM: human M4 muscarinic receptor positive allosteric modulators, primary screen, CHO-K1 cells, Fluo-8 calcium fluorescence; Muscarinic acetylcholine receptor M4 (Homo sapiens), P08173; hit rate 0.4% among 360,000; CHO-K1 hM4/Gqi5, ACh EC20; 0% = ACh EC20, 100% = maximal ACh; activation, % at 3 µM;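 active = activation above its plate's cutoff, the mean activation of sample wells plus 3 SD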
Numbers stand for hits.

For Nc1c(O)cccc1C(=O)O the results were M5 PAM inactive, M5 ag inactive, M4 ag inactive, M5 antag inactive, M4 antag inactive and CHRM4 PAM inactive.
Screening CC(C)[C@@H]1CC[C@@H](C)C[C@H]1OC(=O)C[n+]1cc(-c2ccc(Cl)cc2)n2c1CCCCC2 returned M5 PAM inactive, M5 ag inactive, M4 ag inactive, M5 antag 77, M4 antag 42 and CHRM4 PAM inactive.
For Cc1ccc(O)c([C@H](CCN(C(C)C)C(C)C)c2ccccc2)c1 the results were M5 PAM inactive, M5 ag inactive, M4 ag inactive, M5 antag 99, M4 antag 100 and CHRM4 PAM inactive.
Screening COC(=O)c1ccc2nc(-c3ccc(F)cc3)c(Cc3cccc(F)c3)n2c1 returned M5 PAM inactive, M5 ag inactive, M4 ag inactive, M5 antag 35.9, M4 antag inactive and CHRM4 PAM inactive.
`O=C(O)[C@@H]1CCCN1S(=O)(=O)c1cccc(S(=O)(=O)N2CCC[C@H]2C(=O)O)c1` gave M5 PAM inactive, M5 ag inactive, M4 ag inactive, M5 antag inactive, M4 antag inactive and CHRM4 PAM inactive.
COc1ccc(N2CCN(C(=S)Nc3ccccc3)CC2)cc1 was read as M5 PAM inactive, M5 ag inactive, M4 ag inactive, M5 antag inactive, M4 antag inactive and CHRM4 PAM inactive.
O=C(O)c1cccc(-c2ccccc2)c1O was read as M5 PAM inactive, M5 ag inactive, M4 ag inactive, M5 antag inactive, M4 antag inactive and CHRM4 PAM inactive.
Screening O=C(Nc1cc(=O)[nH]c2ncnn12)c1ccco1 returned M5 PAM inactive, M5 ag inactive, M4 ag inactive, M5 antag inactive, M4 antag inactive and CHRM4 PAM inactive.
Screening CCOC(=O)c1sc2nc(C)nc(NCc3cccnc3)c2c1C returned M5 PAM inactive, M5 ag inactive, M4 ag inactive, M5 antag inactive, M4 antag inactive and CHRM4 PAM inactive.
Screening O=C(NC(=S)NCc1cccnc1)c1cc(Br)ccc1Cl returned M5 PAM 21.9, M5 ag inactive, M4 ag inactive, M5 antag inactive, M4 antag inactive and CHRM4 PAM inactive.
Cc1c(CCO)c(=O)[nH]n1C(=O)c1ccc(F)cc1 was read as M5 PAM inactive, M5 ag inactive, M4 ag inactive, M5 antag inactive, M4 antag inactive and CHRM4 PAM inactive.
For COc1ccc(Nc2ncnc3sccc23)cc1 the results were M5 PAM inactive, M5 ag inactive, M4 ag inactive, M5 antag inactive, M4 antag inactive and CHRM4 PAM inactive.
`CCOc1ccccc1Nc1nnc(SC(C)C(=O)Nc2nc(-c3ccccc3)cs2)s1` (stereo unspecified) gave M5 PAM inactive, M5 ag inactive, M4 ag inactive, M5 antag inactive, M4 antag inactive and CHRM4 PAM inactive.
`CCN1CCN(C(=O)C2CC(=O)N(c3ccc(Cl)cc3)C2)CC1` (stereo unspecified) gave M5 PAM inactive, M5 ag inactive, M4 ag inactive, M5 antag inactive, M4 antag inactive and CHRM4 PAM inactive.
Screening CCCn1cnc2c(=O)oc3ccccc3c21 returned M5 PAM 30, M5 ag inactive, M4 ag inactive, M5 antag inactive, M4 antag inactive and CHRM4 PAM inactive.
`CCOC(=O)C1(Cc2ccccc2C)CCCN(C(=O)c2ccc(C(C)=O)s2)C1` (stereo unspecified) gave M5 PAM inactive, M5 ag inactive, M4 ag inactive, M5 antag inactive, M4 antag inactive and CHRM4 PAM inactive.
`COc1ccc(Nc2nc(-c3ccc4c(c3)NC(=O)CO4)cs2)cc1` gave M5 PAM inactive, M5 ag inactive, M4 ag inactive, M5 antag inactive, M4 antag inactive and CHRM4 PAM 22.
`CCOc1ccccc1C(=O)NCC(=O)NNC(=O)c1cccc(S(=O)(=O)Nc2ccc(OC)cc2)c1` gave M5 PAM inactive, M5 ag inactive, M4 ag inactive, M5 antag inactive, M4 antag inactive and CHRM4 PAM inactive.
Screening CCN(CC)CCCn1c2c(c(SCC(=O)N3CCCc4ccccc43)nc1=O)CCC2 returned M5 PAM inactive, M5 ag inactive, M4 ag inactive, M5 antag inactive, M4 antag inactive and CHRM4 PAM inactive.
Screening O=[N+]([O-])c1cc(C(F)(F)F)cc([N+](=O)[O-])c1NCCNC(=S)Nc1cccc(F)c1 returned M5 PAM inactive, M5 ag inactive, M4 ag inactive, M5 antag 28, M4 antag inactive and CHRM4 PAM inactive.
Screening CCCCN1CCC(CN2C(=S)NC[C@@H]2CC(C)C)CC1 returned M5 PAM inactive, M5 ag inactive, M4 ag inactive, M5 antag inactive, M4 antag inactive and CHRM4 PAM inactive.
Screening COCCCN(C(C)=O)c1nc(-c2ccccc2)cs1 returned M5 PAM inactive, M5 ag inactive, M4 ag inactive, M5 antag inactive, M4 antag inactive and CHRM4 PAM 44.
Screening CC(=O)c1sc2nc(-c3ccccc3)cc(C)c2c1N returned M5 PAM inactive, M5 ag inactive, M4 ag inactive, M5 antag inactive, M4 antag inactive and CHRM4 PAM 42.4.
`O=C(CSc1nccn1-c1ncc(C(F)(F)F)cc1Cl)c1ccc(Br)cc1` gave M5 PAM 22, M5 ag inactive, M4 ag inactive, M5 antag inactive, M4 antag inactive and CHRM4 PAM inactive.
`CC12CCC(C(NC(=S)NN)C1=O)C2(C)C` (stereo unspecified) gave M5 PAM inactive, M5 ag inactive, M4 ag inactive, M5 antag inactive, M4 antag inactive and CHRM4 PAM inactive.
Screening C=C1C(=O)C23C(O)C1CCC2C12CCCC(C)(COC(C)=O)C1C(O)C3(O)OC2 (stereo unspecified) returned M5 PAM inactive, M5 ag inactive, M4 ag inactive, M5 antag inactive, M4 antag 42 and CHRM4 PAM inactive.

Assay outcomes as filed in PubChem BioAssay.
